Reference: ChEMBL document CHEMBL4393708, “Pyridinylimidazoles as dual glycogen synthase kinase 3β/p38α mitogen-activated protein kinase inhibitors” (Eur J Med Chem, 2019)
Converted amounts (≈) assume the structure as drawn.

Experiments:
[1] = Drug metabolism in RjOrl:Swiss CD-1 mouse assessed as ratio of compound to N-(4-(4-(4-Fluorophenyl)-2-(methylsulfinyl)-1H-imidazol-5-yl)pyridin-2-yl)cyclopropanecarboxamide metabolite level at 10 mg/kg, iv administered as single dose measured after 10 mins by LC-MS analysis; format: ADME, organism-based; details: in vivo
Outline: (§1)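 Adult male RjOrl:Swiss CD-1 mice got one intravenous dose of 10 mg/kg. Plasma was sampled at 10, 30 and 120 min. After the last sample the mice were sacrificed and brains dissected. Blood and brain samples were prepared and analysed by LC-MS for parent and sulfoxide metabolite; brain levels reported as ng/g.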

[2] = target: T1, Glycogen synthase kinase-3 beta (Homo sapiens, UniProt P49841); assay: Competitive inhibition of human recombinant full length GSK3beta using YRRAAVPPSPSLSRHSSPHQ(pS)EDEEE as substrate preincubated with enzyme for 10 mins followed by substrate and 500 uM ATP addition measured after 60 mins by ADP-Glo luminescence assay
Outline: (§2)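 Recombinant human GSK3β at 0.58 ng/µL with 0.2 µg/µL substrate G50-58; ATP at 25 µM, 100 µM or 500 µM, each as its line states. Compounds in serial dilutions were preincubated with kinase for 10 min at rt. Substrate/ATP was then added and the reaction ran 60 min at rt. ADP-Glo reagent 60 min, detection reagent 30 min, then luminescence read (500 ms integration).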

CYP3A4 = CYP3A4 (Homo sapiens, UniProt P08684); assay: Inhibition of human recombinant CYP3A4 expressed in baculovirus infected insect cells using BOMR as substrate at 10 uM in presence of NADPH by fluorimetric analysis relative to control; format: ADME; details: probe BOMR
[3] = target: T1, Glycogen synthase kinase-3 beta; assay: Competitive inhibition of human recombinant full length GSK3beta using YRRAAVPPSPSLSRHSSPHQ(pS)EDEEE as substrate preincubated with enzyme for 10 mins followed by substrate and 25 uM ATP addition measured after 60 mins by ADP-Glo luminescence assay
Outline: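 Compounds in serial dilutions were preincubated with kinase for 10 min at rt. Substrate/ATP was then added and the reaction ran 60 min at rt. ADP-Glo reagent 60 min, detection reagent 30 min, then luminescence read (500 ms integration).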

[4] = Metabolic stability in human liver microsomes assessed as parent compound remaining after 20 mins by LC-MS analysis relative to control; format: ADME, Microsome; details: read-out: Stability
Cytochrome P450 2C19 = Cytochrome P450 2C19 (Homo sapiens, UniProt P33261); assay: Inhibition of human recombinant CYP2C19 expressed in baculovirus infected insect cells using EOMCC as substrate in presence of NADPH by fluorimetric analysis relative to control; format: ADME; details: recombinant enzyme
[5] = Metabolic stability in human liver microsomes assessed as parent compound remaining after 60 mins by LC-MS analysis relative to control; format: ADME, Microsome; details: read-out: Stability
[6] = Metabolic stability in human liver microsomes assessed as parent compound remaining after 180 mins by LC-MS analysis relative to control; format: ADME, Microsome; details: read-out: Stability
[7] = Solubility of the compound in PBS buffer at pH 7.8 after 1 hr by HPLC analysis; format: physicochemical
CYP1A2 = CYP1A2 (Homo sapiens, UniProt P05177); assay: Inhibition of human recombinant CYP1A2 expressed in baculovirus infected insect cells using 3-cyano-7-ethoxycoumarin as substrate at 10 uM in presence of NADPH by fluorimetric analysis relative to control; format: ADME; details: probe 3-cyano-7-ethoxycoumarin
[8] = Metabolic stability in human liver microsomes assessed as parent compound remaining after 10 mins by LC-MS analysis relative to control; format: ADME, Microsome; details: read-out: Stability
[9] = Drug metabolism in human liver microsomes assessed as N-(4-(4-(4-Fluorophenyl)-2-(methylsulfinyl)-1H-imidazol-5-yl)pyridin-2-yl)cyclopropanecarboxamide metabolite formation by measuring half life by LC-MS analysis; format: ADME, Microsome
Outline: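 Incubation with human liver microsomes for up to 4 h. Remaining parent and sulfoxide metabolite formation were followed over time, giving a half-life for the oxidation.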

[10] = Metabolic stability in human liver microsomes assessed as parent compound remaining after 120 mins by LC-MS analysis relative to control; format: ADME, Microsome; details: read-out: Stability
hERG (KCNH2) = hERG (KCNH2) (Homo sapiens, UniProt Q12809); assay: Inhibition of tracer Red binding to human ERG expressed in membranes at 10 uM after 4 hrs by fluorescence polarization assay relative to control; details: membranes expressing human ERG, probe tracer Red
CYP2D6 = CYP2D6 (Homo sapiens, UniProt P10635); assay: Inhibition of human recombinant CYP2D6 expressed in baculovirus infected insect cells using EOMCC as substrate at 10 uM in presence of NADPH by fluorimetric analysis relative to control; format: ADME; details: probe EOMCC
[11] = Metabolic stability in human liver microsomes assessed as parent compound remaining after 30 mins by LC-MS analysis relative to control; format: ADME, Microsome; details: read-out: Stability
Blood = assay: Inhibition of LPS-induced TNFalpha production in human whole blood preincubated with compound for 15 mins followed by LPS addition measured after 2.5 hrs by ELISA; format: functional, tissue-based
[12] = Metabolic stability in human liver microsomes assessed as parent compound remaining after 240 mins by LC-MS analysis relative to control; format: ADME, Microsome; details: read-out: Stability
CYP2C9 = CYP2C9 (Homo sapiens, UniProt P11712); assay: Inhibition of human recombinant CYP2C9 expressed in baculovirus infected insect cells using OOMR as substrate at 10 uM in presence of NADPH by fluorimetric analysis relative to control; format: ADME; details: probe OOMR
[13] = Drug metabolism in RjOrl:Swiss CD-1 mouse at 10 mg/kg, iv administered as single dose measured after 2 hrs by LC-MS relative to control; format: ADME, organism-based; details: in vivo; outline: as §1
[14] = target: Mitogen-activated protein kinase 14 (Homo sapiens, UniProt Q16539); assay: Inhibition of p38alpha MAPK (unknown origin) using ATF-2 as substrate after 1 hr by ELISA
[15] = target: T1, Glycogen synthase kinase-3 beta; assay: Competitive inhibition of human recombinant full length GSK3beta using YRRAAVPPSPSLSRHSSPHQ(pS)EDEEE as substrate preincubated with enzyme for 10 mins followed by substrate and 100 uM ATP addition measured after 60 mins by ADP-Glo luminescence assay; outline: as §2
[16] = target: Glycogen synthase kinase-3 alpha (Homo sapiens, UniProt P49840); assay: Inhibition of human recombinant full length GSK3alpha using YRRAAVPPSPSLSRHSSPHQ(pS)EDEEE as substrate preincubated with enzyme for 10 mins followed by substrate and 25 uM ATP addition measured after 60 mins by ADP-Glo luminescence assay
Outline: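 Recombinant human GSK3α at 0.50 ng/µL, 25 µM ATP, 0.2 µg/µL substrate G50-58, serial compound dilutions. Kinase was preincubated with compound 10 min at rt, then run 60 min at rt after substrate/ATP addition. ADP-Glo reagent 60 min, detection reagent 30 min, luminescence read. Uninhibited-kinase and ATP/substrate-only controls were included.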

T1 sequence (P49841 whole entry): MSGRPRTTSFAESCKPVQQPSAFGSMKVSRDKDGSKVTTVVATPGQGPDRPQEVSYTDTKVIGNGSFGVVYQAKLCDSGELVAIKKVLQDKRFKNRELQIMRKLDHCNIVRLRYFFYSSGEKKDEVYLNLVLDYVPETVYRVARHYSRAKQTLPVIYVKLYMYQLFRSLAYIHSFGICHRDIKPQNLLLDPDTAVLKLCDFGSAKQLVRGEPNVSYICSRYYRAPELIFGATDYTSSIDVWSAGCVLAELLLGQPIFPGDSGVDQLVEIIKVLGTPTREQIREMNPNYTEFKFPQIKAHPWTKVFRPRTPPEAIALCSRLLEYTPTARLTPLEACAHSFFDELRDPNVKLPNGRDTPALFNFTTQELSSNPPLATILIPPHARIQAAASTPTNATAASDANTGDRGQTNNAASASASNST
Sequence of Glycogen synthase kinase-3 alpha (P49840 whole entry): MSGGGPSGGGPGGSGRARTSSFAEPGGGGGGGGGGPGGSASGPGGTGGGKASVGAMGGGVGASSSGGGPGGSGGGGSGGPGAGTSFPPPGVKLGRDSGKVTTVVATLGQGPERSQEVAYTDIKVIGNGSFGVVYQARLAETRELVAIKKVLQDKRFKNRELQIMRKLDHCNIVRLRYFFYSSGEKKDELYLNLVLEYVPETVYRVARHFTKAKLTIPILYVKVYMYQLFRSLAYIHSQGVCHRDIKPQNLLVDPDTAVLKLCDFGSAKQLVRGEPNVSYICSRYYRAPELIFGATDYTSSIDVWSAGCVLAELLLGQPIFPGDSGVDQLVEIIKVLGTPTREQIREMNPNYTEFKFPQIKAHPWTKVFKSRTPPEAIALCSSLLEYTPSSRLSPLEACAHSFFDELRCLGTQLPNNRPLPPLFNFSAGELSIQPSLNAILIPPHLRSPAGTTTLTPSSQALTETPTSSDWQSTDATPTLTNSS
Sequence of CYP2C9 (P11712 whole entry): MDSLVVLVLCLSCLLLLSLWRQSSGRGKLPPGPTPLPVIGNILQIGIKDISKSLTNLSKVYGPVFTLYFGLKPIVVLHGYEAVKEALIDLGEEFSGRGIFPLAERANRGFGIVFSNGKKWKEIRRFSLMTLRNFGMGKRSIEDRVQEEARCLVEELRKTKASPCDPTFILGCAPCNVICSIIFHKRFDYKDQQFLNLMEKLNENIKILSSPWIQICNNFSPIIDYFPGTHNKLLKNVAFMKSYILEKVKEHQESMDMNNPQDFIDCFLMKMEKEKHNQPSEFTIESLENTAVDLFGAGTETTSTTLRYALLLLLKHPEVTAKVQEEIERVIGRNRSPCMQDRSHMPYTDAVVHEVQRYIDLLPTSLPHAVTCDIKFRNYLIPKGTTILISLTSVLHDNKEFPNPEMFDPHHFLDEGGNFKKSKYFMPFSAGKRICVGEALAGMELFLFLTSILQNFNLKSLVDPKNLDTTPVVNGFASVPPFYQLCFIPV
Sequence of CYP2D6 (P10635 whole entry): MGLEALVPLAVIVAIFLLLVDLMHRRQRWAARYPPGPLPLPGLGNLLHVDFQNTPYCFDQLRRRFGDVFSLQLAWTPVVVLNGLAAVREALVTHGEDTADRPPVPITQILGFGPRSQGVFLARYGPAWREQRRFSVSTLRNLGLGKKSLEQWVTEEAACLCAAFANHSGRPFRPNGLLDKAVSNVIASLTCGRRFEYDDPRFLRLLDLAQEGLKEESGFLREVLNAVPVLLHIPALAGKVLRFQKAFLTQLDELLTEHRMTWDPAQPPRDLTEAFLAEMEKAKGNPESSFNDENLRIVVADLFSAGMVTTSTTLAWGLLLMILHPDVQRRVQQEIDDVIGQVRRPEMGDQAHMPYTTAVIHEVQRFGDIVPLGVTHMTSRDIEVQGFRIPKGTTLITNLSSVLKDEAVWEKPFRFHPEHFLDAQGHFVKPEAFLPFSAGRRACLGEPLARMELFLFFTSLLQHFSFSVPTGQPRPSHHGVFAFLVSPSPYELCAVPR
Sequence of CYP3A4 (P08684 whole entry): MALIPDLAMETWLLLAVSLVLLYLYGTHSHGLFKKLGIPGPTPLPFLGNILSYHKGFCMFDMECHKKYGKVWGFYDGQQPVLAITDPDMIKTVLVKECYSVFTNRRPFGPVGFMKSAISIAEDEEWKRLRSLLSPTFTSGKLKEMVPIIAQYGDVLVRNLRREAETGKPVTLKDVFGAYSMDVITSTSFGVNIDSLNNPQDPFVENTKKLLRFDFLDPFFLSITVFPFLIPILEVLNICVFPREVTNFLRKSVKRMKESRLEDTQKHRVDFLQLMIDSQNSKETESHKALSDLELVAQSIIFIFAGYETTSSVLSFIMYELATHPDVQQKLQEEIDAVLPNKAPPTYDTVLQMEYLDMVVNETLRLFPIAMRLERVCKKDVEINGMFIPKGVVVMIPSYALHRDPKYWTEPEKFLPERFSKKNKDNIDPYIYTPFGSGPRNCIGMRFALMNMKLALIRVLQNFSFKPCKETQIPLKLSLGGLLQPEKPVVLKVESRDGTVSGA
Sequence of hERG (KCNH2) (Q12809 whole entry): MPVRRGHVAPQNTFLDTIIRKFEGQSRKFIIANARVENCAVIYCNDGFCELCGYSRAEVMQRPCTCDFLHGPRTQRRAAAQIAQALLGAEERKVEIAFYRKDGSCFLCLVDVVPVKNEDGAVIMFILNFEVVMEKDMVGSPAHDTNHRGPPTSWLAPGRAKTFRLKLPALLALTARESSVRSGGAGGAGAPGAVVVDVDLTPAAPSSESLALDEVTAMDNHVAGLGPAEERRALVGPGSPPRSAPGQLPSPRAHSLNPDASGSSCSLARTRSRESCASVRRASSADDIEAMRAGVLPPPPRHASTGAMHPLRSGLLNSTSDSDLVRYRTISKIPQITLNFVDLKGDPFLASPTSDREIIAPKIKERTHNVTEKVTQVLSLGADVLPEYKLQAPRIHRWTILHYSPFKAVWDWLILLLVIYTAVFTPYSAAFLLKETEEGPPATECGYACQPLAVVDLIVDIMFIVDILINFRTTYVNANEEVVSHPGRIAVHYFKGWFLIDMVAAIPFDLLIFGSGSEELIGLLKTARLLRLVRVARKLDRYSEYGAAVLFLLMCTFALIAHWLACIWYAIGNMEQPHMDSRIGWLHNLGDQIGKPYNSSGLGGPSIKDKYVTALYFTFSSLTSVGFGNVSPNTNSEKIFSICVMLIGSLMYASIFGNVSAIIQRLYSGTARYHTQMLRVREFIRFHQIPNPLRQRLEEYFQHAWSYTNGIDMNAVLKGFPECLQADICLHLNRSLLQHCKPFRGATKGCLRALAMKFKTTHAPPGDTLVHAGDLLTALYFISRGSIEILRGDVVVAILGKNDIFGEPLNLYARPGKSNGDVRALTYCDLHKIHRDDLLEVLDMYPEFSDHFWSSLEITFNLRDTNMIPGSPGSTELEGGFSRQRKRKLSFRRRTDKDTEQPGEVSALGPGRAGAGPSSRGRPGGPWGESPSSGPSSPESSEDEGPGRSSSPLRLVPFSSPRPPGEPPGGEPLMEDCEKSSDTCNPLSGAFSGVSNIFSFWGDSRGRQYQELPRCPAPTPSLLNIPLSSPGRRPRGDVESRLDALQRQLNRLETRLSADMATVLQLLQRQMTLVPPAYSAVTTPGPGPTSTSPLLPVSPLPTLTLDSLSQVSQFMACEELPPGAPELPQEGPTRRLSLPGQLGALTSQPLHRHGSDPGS
Sequence of Mitogen-activated protein kinase 14 (Q16539 whole entry): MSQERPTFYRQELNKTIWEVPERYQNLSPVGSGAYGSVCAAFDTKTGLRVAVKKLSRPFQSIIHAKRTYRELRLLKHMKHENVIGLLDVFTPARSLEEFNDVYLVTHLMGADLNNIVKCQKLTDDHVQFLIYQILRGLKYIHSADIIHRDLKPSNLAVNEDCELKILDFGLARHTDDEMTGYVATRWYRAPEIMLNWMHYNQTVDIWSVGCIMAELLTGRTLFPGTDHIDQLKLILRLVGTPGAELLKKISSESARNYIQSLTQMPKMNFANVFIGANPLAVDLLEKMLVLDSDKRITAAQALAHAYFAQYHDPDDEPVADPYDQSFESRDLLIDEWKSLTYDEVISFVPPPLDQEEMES
Sequence of CYP1A2 (P05177 whole entry): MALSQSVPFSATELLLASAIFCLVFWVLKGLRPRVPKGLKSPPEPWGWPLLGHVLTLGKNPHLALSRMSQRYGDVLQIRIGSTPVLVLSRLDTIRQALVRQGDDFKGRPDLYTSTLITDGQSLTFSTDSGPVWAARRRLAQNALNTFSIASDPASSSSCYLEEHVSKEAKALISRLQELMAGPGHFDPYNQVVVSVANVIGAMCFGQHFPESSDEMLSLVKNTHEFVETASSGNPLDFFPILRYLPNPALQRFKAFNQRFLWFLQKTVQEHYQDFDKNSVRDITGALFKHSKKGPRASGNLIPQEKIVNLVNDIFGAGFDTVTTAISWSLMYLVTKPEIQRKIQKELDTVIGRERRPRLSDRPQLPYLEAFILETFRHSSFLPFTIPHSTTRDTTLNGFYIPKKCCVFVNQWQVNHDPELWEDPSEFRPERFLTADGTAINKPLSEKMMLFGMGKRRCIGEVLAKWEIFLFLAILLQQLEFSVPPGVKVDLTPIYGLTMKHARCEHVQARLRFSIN
Sequence of Cytochrome P450 2C19 (P33261 whole entry): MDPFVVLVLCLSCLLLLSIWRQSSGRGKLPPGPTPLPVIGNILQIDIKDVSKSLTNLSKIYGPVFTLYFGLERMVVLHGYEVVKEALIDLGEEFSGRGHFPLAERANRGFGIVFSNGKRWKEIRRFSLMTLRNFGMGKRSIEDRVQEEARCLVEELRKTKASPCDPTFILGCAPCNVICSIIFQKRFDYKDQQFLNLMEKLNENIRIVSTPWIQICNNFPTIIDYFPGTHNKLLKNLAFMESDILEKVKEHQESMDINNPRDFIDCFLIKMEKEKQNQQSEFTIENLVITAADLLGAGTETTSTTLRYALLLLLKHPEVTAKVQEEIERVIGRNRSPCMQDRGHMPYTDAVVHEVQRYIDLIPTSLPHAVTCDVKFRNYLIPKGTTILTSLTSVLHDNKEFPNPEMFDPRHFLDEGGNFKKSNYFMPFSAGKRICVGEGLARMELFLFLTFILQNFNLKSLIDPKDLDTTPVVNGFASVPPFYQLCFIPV

CSc1nc(-c2ccc(F)cc2)c(-c2ccnc(NC(=O)C3CC3)c2)[nH]1
Ratio [1]: 0.5 | IC50 [2]: 423 nM | inhibition at 10 µM (CYP3A4): 75.6% | IC50 [3]: 18.5 to 40 nM | remaining at 20 min [4]: 97.9% | inhibition (INH) (Cytochrome P450 2C19): 56.1% | remaining at 1 h [5]: 81.8% | remaining at 3 h [6]: 52.1% | solubility at 1 h [7]: 51 µg/mL (≈ 138 µM) | inhibition at 10 µM (CYP1A2): 88.4% | remaining at 10 min [8]: 98.8% | t1/2 [9]: 3.17 h | remaining at 2 h [10]: 65.9% | inhibition at 4 h, 10 µM (hERG (KCNH2)): 30.1% | inhibition at 10 µM (CYP2D6): 14.6% | remaining at 0.5 h [11]: 89.6% | IC50 (Blood): 541 nM | remaining at 4 h [12]: 44% | inhibition at 10 µM (CYP2C9): 77.7% | Drug metabolism [13]: Metabolite_Detected | IC50 [14]: 24 nM | IC50 [15]: 174 nM | IC50 [16]: 300 nM
